Laboratory results from ChEMBL document CHEMBL2311305, “Antiproliferative potency of novel benzofuran-2-carboxamides on tumour cell lines: cell death mechanisms and determination of crystal structure” (Eur J Med Chem, 2013).
Calls of active or inactive are those of the source. No cut-off for these calls is given here.

Experiments:
[1] = test system: SK-BR-3; experiment: Induction of apoptosis in human SKBR3 cells assessed as caspase9 activation at 5 uM after 24 to 48 hrs by caspase protease assay; type: functional, cell-based
In short: (§1)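 Compound at 5 µM on SK-BR-3 and 10 µM on SW620. Cells harvested after 24 and 48 h, washed in PBS, lysed 10 min on ice, centrifuged. Lysate diluted to 3 mg/mL protein and mixed with DTT-containing reaction buffer and caspase-3, -8 or -9 substrate. Incubated 90 min at 37 °C in the dark. Absorbance read at 405 nm, duplicates, compared with untreated control.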

[2] = test system: SK-BR-3; experiment: Induction of apoptosis in human SKBR3 cells assessed as caspase8 activation at 5 uM after 24 to 48 hrs by caspase protease assay; type: functional, cell-based; in short: as §1
[3] = test system: SK-BR-3; experiment: Induction of apoptosis in human SKBR3 cells assessed as caspase3 activation at 5 uM after 24 to 48 hrs by caspase protease assay; type: functional, cell-based; in short: as §1
[4] = test system: SK-BR-3; experiment: Induction of cell cycle arrest in human SKBR3 cells assessed as G2/M phase cells at 10 uM after 48 hrs by PI-staining based flow cytometric analysis (reference value: 11.6 +/- 0.3%); type: functional
[5] = test system: SK-BR-3; experiment: Induction of cell cycle arrest in human SKBR3 cells assessed as G2/M phase cells at 5 uM after 48 hrs by PI-staining based flow cytometric analysis (reference value: 11.6 +/- 0.3%); type: functional
[6] = test system: SK-BR-3; experiment: Induction of cell cycle arrest in human SKBR3 cells assessed as S phase cells at 10 uM after 48 hrs by PI-staining based flow cytometric analysis (reference value: 35.2 +/- 1.8%); type: functional
[7] = test system: SK-BR-3; experiment: Induction of cell cycle arrest in human SKBR3 cells assessed as S phase cells at 5 uM after 48 hrs by PI-staining based flow cytometric analysis (reference value: 35.2 +/- 1.8%); type: functional
[8] = test system: SK-BR-3; experiment: Induction of cell cycle arrest in human SKBR3 cells assessed as G1 phase cells at 10 uM after 48 hrs by PI-staining based flow cytometric analysis (reference value: 53.3 +/- 1.5%); type: functional
[9] = test system: SK-BR-3; experiment: Induction of cell cycle arrest in human SKBR3 cells assessed as G1 phase cells at 5 uM after 48 hrs by PI-staining based flow cytometric analysis (reference value: 53.3 +/- 1.5%); type: functional
[10] = test system: SK-BR-3; experiment: Induction of cell cycle arrest in human SKBR3 cells assessed as subG1 phase cells at 10 uM after 48 hrs by PI-staining based flow cytometric analysis (reference value: 27.5 +/- 0.2%); type: functional
[11] = test system: SK-BR-3; experiment: Induction of cell cycle arrest in human SKBR3 cells assessed as subG1 phase cells at 5 uM after 48 hrs by PI-staining based flow cytometric analysis (reference value: 27.5 +/- 0.2%); type: functional
[12] = test system: SK-BR-3; experiment: Induction of cell cycle arrest in human SKBR3 cells assessed as G2/M phase cells at 5 uM after 24 hrs by PI-staining based flow cytometric analysis (reference value: 33.7 +/- 0.3%); type: functional
[13] = test system: SK-BR-3; experiment: Induction of cell cycle arrest in human SKBR3 cells assessed as G2/M phase cells at 10 uM after 24 hrs by PI-staining based flow cytometric analysis (reference value: 33.7 +/- 0.3%); type: functional
[14] = test system: SK-BR-3; experiment: Induction of cell cycle arrest in human SKBR3 cells assessed as S phase cells at 10 uM after 24 hrs by PI-staining based flow cytometric analysis (reference value: 26.2 +/- 2.3%); type: functional
[15] = test system: SK-BR-3; experiment: Induction of cell cycle arrest in human SKBR3 cells assessed as S phase cells at 5 uM after 24 hrs by PI-staining based flow cytometric analysis (reference value: 26.2 +/- 2.3%); type: functional
[16] = test system: SK-BR-3; experiment: Induction of cell cycle arrest in human SKBR3 cells assessed as G1 phase cells at 10 uM after 24 hrs by PI-staining based flow cytometric analysis (reference value: 40.1 +/- 0.7%); type: functional
[17] = test system: SK-BR-3; experiment: Induction of cell cycle arrest in human SKBR3 cells assessed as G1 phase cells at 5 uM after 24 hrs by PI-staining based flow cytometric analysis (reference value: 40.1 +/- 0.7%); type: functional
[18] = test system: SK-BR-3; experiment: Induction of cell cycle arrest in human SKBR3 cells assessed as subG1 phase cells at 10 uM after 24 hrs by PI-staining based flow cytometric analysis (reference value: 25.1 +/- 0.4%); type: functional
[19] = test system: HeLa; experiment: Cytotoxicity against human HeLa cells after 72 hrs by MTT assay; type: functional, cell-based; details: Homo sapiens, HeLa, 72 h
In short: (§2)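 Cells seeded at 3000-6000 per well on day 0, according to cell line doubling time. Compound added in five 10-fold dilutions, 72-h incubation, then MTT colorimetric read-out. Absorbances converted to percentage growth by NCI formulae. IC50 obtained by linear regression between the concentrations bracketing PG 50; ">100" assigned when no concentration reaches it. Quadruplicate points, three independent experiments.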

[20] = test system: SK-BR-3; experiment: Induction of cell cycle arrest in human SKBR3 cells assessed as subG1 phase cells at 5 uM after 24 hrs by PI-staining based flow cytometric analysis (reference value: 25.1 +/- 0.4%); type: functional
[21] = test system: MIA PaCa-2; experiment: Cytotoxicity against human MIAPaCa2 cells after 72 hrs by MTT assay; type: functional, cell-based; details: Homo sapiens, MIA PaCa-2, 72 h; in short: as §2
[22] = test system: WI-38; experiment: Cytotoxicity against human WI38 cells after 72 hrs by MTT assay; type: cell-based; details: Homo sapiens, WI-38, 72 h; in short: as §2
[23] = test system: SW-620; experiment: Cytotoxicity against human SW620 cells after 72 hrs by MTT assay; type: functional, cell-based; details: Homo sapiens, SW-620, 72 h; in short: as §2
[24] = test system: MCF7; experiment: Cytotoxicity against human MCF7 cells after 72 hrs by MTT assay; type: functional, cell-based; details: Homo sapiens, MCF7, 72 h; in short: as §2
[25] = test system: SK-BR-3; experiment: Cytotoxicity against human SKBR3 cells after 72 hrs by MTT assay; type: functional, cell-based; details: SK-BR-3, 72 h; in short: as §2

## Cl.O=C(Nc1nc2ccc(C3=NCCN3)cc2[nH]1)c1cc2ccccc2o1
[1]
  Activity: Active
[2]
  Activity: Active
[3]
  Activity: Active
[4]
  Activity: 15.9%
[5]
  Activity: 9.7%
[6]
  Activity: 31.3%
[7]
  Activity: 68.5%
[8]
  Activity: 52.8%
[9]
  Activity: 21.8%
[10]
  Activity: 36.3%
[11]
  Activity: 38.1%
[12]
  Activity: 10%
[13]
  Activity: 6.4%
[14]
  Activity: 23.6%
[15]
  Activity: 31.5%
[16]
  Activity: 70%
[17]
  Activity: 58.5%
[18]
  Activity: 31.5%
[19]
  IC50: 68.5 µM
[20]
  Activity: 33.1%
[21]
  IC50: 91.2 µM
[22]
  IC50: > 100 µM
[23]
  IC50: 74.9 µM
[24]
  IC50: 7 µM
[25]
  IC50: 3.83 µM
